Experimental data reported in ChEMBL document CHEMBL2380272, “Biological evaluation of bisbenzaldehydes against four Mycobacterium species” (Eur J Med Chem, 2013).
Converted amounts (≈) assume the structure as drawn.

Key:
[1] = tested on: Mycobacterium tuberculosis; assay: Antimycobacterial activity against Mycobacterium tuberculosis H37Rv ATCC 27294 assessed as growth inhibition at 0.1 uM after 6 days by luciferase reporter gene assay relative to control; assay type: functional; conditions: H37Rv ATCC 27294, 144 h, read-out: GI
Method in brief: (§1)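 Luminescent M. tb H37Rv (hsp60-driven luciferase) in 7H9 + 10% FCS was seeded at 50 000 RLU/mL. Compounds were tested at 10, 1 and 0.1 µM from 10 mM DMSO stocks. After 6 days, luminescence was read with 1% n-decanal. Growth inhibition (%) was expressed against untreated culture, with triplicates.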

[2] = tested on: Mycobacterium tuberculosis; assay: Antimycobacterial activity against Mycobacterium tuberculosis H37Rv ATCC 27294 assessed as growth inhibition at 10 uM after 6 days by luciferase reporter gene assay relative to control; assay type: functional; conditions: H37Rv ATCC 27294, 144 h, read-out: GI; method in brief: as §1
[3] = tested on: Mycobacterium tuberculosis; assay: Antimycobacterial activity against Mycobacterium tuberculosis H37Rv ATCC 27294 assessed as growth inhibition at 1 uM after 6 days by luciferase reporter gene assay relative to control; assay type: functional; conditions: H37Rv ATCC 27294, 144 h, read-out: GI; method in brief: as §1
[4] = tested on: Mycobacterium ulcerans; assay: Antimycobacterial activity against Mycobacterium ulcerans 1615 assessed as growth inhibition after 6 days by luciferase reporter gene assay; assay type: functional; conditions: Mycobacterium ulcerans, 1615, 144 h
Method in brief: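 M. ulcerans 1615 carrying pSMT1 luciferase reporter plasmid, stock grown as surface pellicle on Sauton medium, cultured at 32 °C. Serial compound dilutions in 7H9 + 10% FCS from 10 mM DMSO stocks, tested in triplicate. Filtered bacteria added at 50 000 RLU/mL. After 6 days, wells collected and washed with PBS, 1% n-decanal in ethanol added, light read over 10 s. MIC50 = concentration giving 50% inhibition versus untreated.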

[5] = Antimycobacterial activity against Mycobacterium avium subsp. avium ATCC 15769 assessed as growth inhibition after 6 days by luciferase reporter gene assay; assay type: functional; conditions: ATCC 15769, 144 h
Method in brief: (§2)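 Mycobacteria carrying the pSMT1 luciferase reporter plasmid. Compounds came from 10 mM DMSO stocks and were serially diluted in 7H9 + 10% FCS. Thawed bacteria were filtered, recovered 1 h at 37 °C, then added at 50 000 RLU/mL. After 6 days of culture, light was read for 10 s after adding 1% n-decanal. Triplicates were run, and MIC50 was the concentration giving 50% growth inhibition.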

[6] = Cytotoxicity against human HepG2/C3A cells assessed as cell viability at 60 uM after 24 hrs by neutral red uptake assay relative to control; assay type: cell-based; conditions: read-out: Activity
Method in brief: (§3)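 C3A cells grown in DMEM + 10% FCS, 40 000 cells/well, recovered overnight at 37 °C, 5% CO2. Exposed 24 h to serial dilutions in DMEM + 10% FCS from 18 mM DMSO stocks, DMSO limited to 1%. Neutral red added for 3 h, cells washed, dye extracted with ethanol/acetic acid (50%/1%), OD read at 540 nm with 620 nm reference. Viability expressed as % of untreated cells.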

[7] = tested on: Mycobacterium avium subsp. paratuberculosis; assay: Antimycobacterial activity against Mycobacterium avium subsp. paratuberculosis ATCC 19698 assessed as growth inhibition after 6 days by luciferase reporter gene assay; assay type: functional; conditions: ATCC 19698, 144 h; method in brief: as §2
[8] = Toxicity in recombinant Salmonella typhimurium TA104 expressing luxabcd genes under transcriptional control of constitutive pr1 promoter assessed as concentration required to reduce cell viability measured every 5 mins for 4 hrs by vitotox assay in presence of S9 fraction; assay type: organism-based; conditions: salmonella enterica subsp. enterica serovar typhimurium; read-out: Activity
Method in brief: (§4)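 Cytox strain TA104 pr1 (constitutive promoter driving lux), run alongside the genox strain. Grown in poor LB at 36 °C for 16 h, diluted 125-fold and shaken 1 h, then diluted 10-fold, with or without aroclor-rat S9. Luminescence read at 30 °C every 5 min over 4 h; a drop in light signal indicates reduced viability. Top concentration 10 µM.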

[9] = tested on: Mycobacterium tuberculosis; assay: Antimycobacterial activity against Mycobacterium tuberculosis H37Rv infected in mouse J774.A1 cells at 1 MOI assessed as intracellular bacterial growth inhibition at 0.1 uM after 1 hr by luciferase reporter gene assay relative to control; assay type: functional; conditions: J774.A1, 1 h, read-out: GI
[10] = tested on: Salmonella typhimurium; assay: Genotoxicity in recombinant Salmonella typhimurium TA104 expressing Vibrio fisheri luxabcd genes under transcriptional control of recN2-4 promoter assessed as concentration required to cause DNA damage measured every 5 mins for 4 hrs by vitotox assay in absence of S9 fraction; assay type: toxicity, organism-based; conditions: salmonella enterica subsp. enterica serovar typhimurium
Method in brief: (§5)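 VITOTOX genox strain TA104 recN2-4 (recN promoter driving lux). Grown 16 h at 36 °C in poor LB, diluted 125-fold and shaken 1 h, then diluted 10-fold; rat aroclor S9 added for +S9 runs. Incubated at 30 °C with light read every 5 min for 4 h. Signal/noise = exposed over unexposed light. Highest concentration tested 10 µM.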

[11] = tested on: Salmonella typhimurium; assay: Genotoxicity in recombinant Salmonella typhimurium TA104 expressing Vibrio fisheri luxabcd genes under transcriptional control of recN2-4 promoter assessed as concentration required to cause DNA damage measured every 5 mins for 4 hrs by vitotox assay in presence of S9 fraction; assay type: toxicity, organism-based; conditions: salmonella enterica subsp. enterica serovar typhimurium, s9, 4 h; method in brief: as §5
[12] = Selectivity index, ratio of NI50 for human HepG2/C3A cells to MIC50 for Mycobacterium tuberculosis H37Rv ATCC 27294; assay type: functional
[13] = tested on: Salmonella typhimurium; assay: Toxicity in recombinant Salmonella typhimurium TA104 expressing luxabcd genes under transcriptional control of constitutive pr1 promoter assessed as concentration required to reduce cell viability measured every 5 mins for 4 hrs by vitotox assay in absence of S9 fraction; assay type: organism-based; conditions: salmonella enterica subsp. enterica serovar typhimurium; method in brief: as §4
[14] = Cytotoxicity against human HepG2/C3A cells assessed as cell viability at 120 uM after 24 hrs by neutral red uptake assay relative to control; assay type: cell-based; conditions: read-out: Activity; method in brief: as §3
[15] = tested on: Mycobacterium tuberculosis; assay: Antimycobacterial activity against Mycobacterium tuberculosis H37Rv infected in mouse J774.A1 cells at 1 MOI assessed as intracellular bacterial growth inhibition at 1 uM after 1 hr by luciferase reporter gene assay relative to control; assay type: functional; conditions: J774.A1, 1 h, read-out: GI
[16] = Cytotoxicity against human HepG2/C3A cells assessed as cell viability at 180 uM after 24 hrs by neutral red uptake assay relative to control; assay type: cell-based; conditions: read-out: Activity; method in brief: as §3
[17] = tested on: Mycobacterium tuberculosis; assay: Antimycobacterial activity against Mycobacterium tuberculosis H37Rv ATCC 27294 assessed as growth inhibition after 6 days by luciferase reporter gene assay; assay type: functional; conditions: H37Rv ATCC 27294, 144 h; method in brief: as §2
[18] = tested on: Mycobacterium tuberculosis; assay: Antimycobacterial activity against Mycobacterium tuberculosis H37Rv infected in mouse J774.A1 cells at 1 MOI assessed as intracellular bacterial growth inhibition at 10 uM after 1 hr by luciferase reporter gene assay relative to control; assay type: functional; conditions: J774.A1, 1 h, read-out: GI

Compound	inhibition of growth at 0.1 µM [1]	inhibition of growth at 10 µM [2]	inhibition of growth at 1 µM [3]	also measured
O=C(O)c1ccc(OCCCCCCCCCOc2ccc(C(=O)O)cc2)cc1	< 10%	17%	17%	–
O=Cc1ccc(OCCCOc2ccc(C=O)cc2)cc1	< 10%	84%	35%	MIC50 [4]: > 10 µM; MIC50 [5]: > 10 µM; viability at 24 h, 60 µM [6]: 94.9%; MIC50 [7]: > 10 µM; MCC at 4 h [8]: > 10 µM; intracellular bacterial growth inhibition at 0.1 µM [9]: -1.2%; Activity [10]: > 10 µM; Activity [11]: > 10 µM; Selectivity Index [12]: >67.9; Activity [13]: > 10 µM; viability at 24 h, 120 µM [14]: 94.8%; percent inhibition of intracellular bacterial growth at 1 µM [15]: 29.9%; viability at 24 h, 180 µM [16]: 77.4%; MIC50 [17]: 2.65 µM (≈ 0.753 µg/mL); intracellular bacterial growth inhibition at 10 µM [18]: 42%
O=C(O)c1ccc(OCCCCCCCCCCCCOc2ccc(C(=O)O)cc2)cc1	< 10%	< 10%	< 10%	–
O=C(O)c1ccc(OCCOc2ccc(C(=O)O)cc2)cc1	< 10%	38%	< 10%	–
O=C(O)c1ccc(OCCCCCCCCCCOc2ccc(C(=O)O)cc2)cc1	< 10%	40%	< 10%	–
O=C(O)c1ccc(OCCCCCOc2ccc(C(=O)O)cc2)cc1	< 10%	27%	30%	–
O=Cc1ccc(OCCCCCCCCCCCCCCOc2ccc(C=O)cc2)cc1	30%	98%	57%	–
O=Cc1ccc(OCCOc2ccc(C=O)cc2)cc1	< 10%	90%	41%	MIC50 [4]: > 10 µM; MIC50 [5]: > 10 µM; viability at 24 h, 60 µM [6]: 93.6%; MIC50 [7]: > 10 µM; MCC at 4 h [8]: > 10 µM; intracellular bacterial growth inhibition at 0.1 µM [9]: 0.3%; Activity [10]: > 10 µM; Activity [11]: > 10 µM; Selectivity Index [12]: >80.7; Activity [13]: > 10 µM; viability at 24 h, 120 µM [14]: 85%; percent inhibition of intracellular bacterial growth at 1 µM [15]: 32.6%; viability at 24 h, 180 µM [16]: 70.5%; MIC50 [17]: 2.23 µM (≈ 0.603 µg/mL); intracellular bacterial growth inhibition at 10 µM [18]: 39.2%
NNC(=O)c1ccncc1 [ISONIAZID]	98%	100%	100%	MIC50 [4]: 0.39 µM (≈ 0.0535 µg/mL); MIC50 [5]: < 0.1 µM; MIC50 [7]: < 0.1 µM; intracellular bacterial growth inhibition at 0.1 µM [9]: 37%; percent inhibition of intracellular bacterial growth at 1 µM [15]: 82.3%; MIC50 [17]: < 0.1 µM; intracellular bacterial growth inhibition at 10 µM [18]: 97.7%
O=C(O)c1ccc(OCCCCCCOc2ccc(C(=O)O)cc2)cc1	< 10%	39%	26%	–
O=Cc1ccc(OCCCCCOc2ccc(C=O)cc2)cc1	< 10%	95%	39%	MIC50 [4]: > 10 µM; MIC50 [5]: 7.32 µM (≈ 2.29 µg/mL); viability at 24 h, 60 µM [6]: 90.4%; MIC50 [7]: 8.69 µM (≈ 2.71 µg/mL); MCC at 4 h [8]: > 10 µM; intracellular bacterial growth inhibition at 0.1 µM [9]: 0.2%; Activity [10]: > 10 µM; Activity [11]: > 10 µM; Selectivity Index [12]: >110.4; Activity [13]: > 10 µM; viability at 24 h, 120 µM [14]: 72.6%; percent inhibition of intracellular bacterial growth at 1 µM [15]: 38.1%; viability at 24 h, 180 µM [16]: 45.6%; MIC50 [17]: 1.63 µM (≈ 0.509 µg/mL); intracellular bacterial growth inhibition at 10 µM [18]: 46.8%
O=Cc1ccccc1OCCCCCOc1ccccc1C=O	< 10%	39%	15%	–
O=[N+]([O-])c1ccc(OCCCCCCCCCCCCOc2ccc([N+](=O)[O-])cc2)cc1	< 10%	91%	< 10%	–
O=C(O)c1ccc(OCCCCCCCCCCCOc2ccc(C(=O)O)cc2)cc1	< 10%	15%	< 10%	–
O=C(O)c1ccc(OCCCOc2ccc(C(=O)O)cc2)cc1	< 10%	< 10%	< 10%	–
O=Cc1ccc(OCC(O)COc2ccc(C=O)cc2)cc1	< 10%	60%	< 10%	–
O=C(O)c1ccc(OCOc2ccc(C(=O)O)cc2)cc1	< 10%	40%	< 10%	–
O=Cc1ccc(OCOc2ccc(C=O)cc2)cc1	< 10%	85%	30%	MIC50 [4]: > 10 µM; MIC50 [5]: > 10 µM; viability at 24 h, 60 µM [6]: 96.8%; MIC50 [7]: > 10 µM; MCC at 4 h [8]: > 10 µM; intracellular bacterial growth inhibition at 0.1 µM [9]: 1.6%; Activity [10]: > 10 µM; Activity [11]: > 10 µM; Selectivity Index [12]: >60; Activity [13]: > 10 µM; viability at 24 h, 120 µM [14]: 91.6%; percent inhibition of intracellular bacterial growth at 1 µM [15]: 35.2%; viability at 24 h, 180 µM [16]: 78.6%; MIC50 [17]: 3 µM (≈ 0.769 µg/mL); intracellular bacterial growth inhibition at 10 µM [18]: 41.3%
O=C(O)c1ccc(OCCCCCCCCOc2ccc(C(=O)O)cc2)cc1	< 10%	29%	29%	–
O=Cc1cccc(OCCCCCOc2cccc(C=O)c2)c1	< 10%	97%	< 10%	–
c1ccc(OCCCCCCCCCCCCOc2ccccc2)cc1	< 10%	< 10%	< 10%	–
O=C(O)c1ccc(OCCCCOc2ccc(C(=O)O)cc2)cc1	< 10%	27%	26%	–
CCCCCCCCCCCCOc1ccc(C=O)cc1	< 10%	< 10%	< 10%	–
O=Cc1cccc(OCCCCCCCCCCCCOc2cccc(C=O)c2)c1	< 10%	< 10%	< 10%	–
O=Cc1ccc(OCCOCCOc2ccc(C=O)cc2)cc1	< 10%	70%	12%	–
O=C(O)c1ccc(OCCCCCCCOc2ccc(C(=O)O)cc2)cc1	< 10%	38%	14%	–
